The record followed here is ChEMBL document CHEMBL2176942 (J Med Chem, 2012).

A value given as a limit tells only on which side of the number the result lay.

Data set [1] in a line: in vitro. The note with it: rat.
Data set [2] can be described thus: in vitro. The note with it: human.
A short description of data set [3]: Permeability across human Caco2 cells at pH 7.4. Type of data set: ADME, cell-based. The note with it: Caco-2, pH 7.4, read-out: permeability. In a few lines:
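Caco-2 permeability run without BSA, with both chambers at pH 7.4; values are the average of at least two determinations.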

A short description of data set [4]: Volume of distribution at steady state in rat at 2 mg/kg, iv. Type of data set: ADME, organism-based. Also noted: dose 2 mg/kg, route intravenous. The note with it: in vivo, read-out: Vdss. Put shortly:
(§1)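 Rats starved overnight, then given 10 mg/kg po as a suspension in 0.3% Tween-80 and 0.5% Methocel, or 2 mg/kg iv in 70% PEG400. Plasma was solid-phase extracted and assayed by HPLC-UV (LOQ 6 ng/mL, calibration in blank plasma). Parameters were derived by noncompartmental analysis.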

Data set [5] in a line: Mean residence time in dog at 10 mg/kg, po. Type of data set: ADME, organism-based, Canis lupus familiaris. Details: dose 10 mg/kg, route oral; call rule not given here. The note with it: in vivo. In a few lines: (§2)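 Dogs starved overnight, then dosed 2 mg/kg iv in 70% PEG400 or 10 mg/kg orally as a suspension in 0.3% Tween-80/0.5% Methocel. Plasma was extracted by solid phase and quantified by HPLC with UV diode-array detection (LOQ 6 ng/mL). Parameters came from noncompartmental analysis.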

The nature of data set [6]: Volume of distribution at steady state in rhesus monkey at 2 mg/kg, iv. Type of data set: ADME, organism-based, Macaca mulatta. Also noted: dose 2 mg/kg, route intravenous. The note with it: in vivo, read-out: Vdss. In a few lines:
(§3)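 Rhesus monkeys fasted overnight, then dosed iv at 2 mg/kg in 70% PEG400 or orally at 10 mg/kg as a suspension in 0.3% Tween-80 and 0.5% Methocel. Plasma was kept frozen at about −20 °C, extracted by solid-phase extraction and assayed by HPLC-UV against blank-plasma standards (LOQ 6 ng/mL). Parameters came from noncompartmental analysis.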

Data set [7] is described as follows: Mean residence time in rat at 10 mg/kg, po. Format: ADME, organism-based. Details: dose 10 mg/kg, route oral. The note with it: in vivo. Put shortly: as §1
A short description of data set [8]: Cmax in rhesus monkey at 10 mg/kg, po. The note with it: in vivo. Format: ADME, organism-based, Macaca mulatta. Also noted: dose 10 mg/kg, route oral. Put shortly:
as §3

Data set [9] can be described thus: Mean residence time in rhesus monkey at 10 mg/kg, po. Type of data set: ADME, organism-based, Macaca mulatta. Also noted: dose 10 mg/kg, route oral. The note with it: in vivo. Put shortly: as §3
The nature of data set [10]: AUC in rhesus monkey at 10 mg/kg, po. Details: dose 10 mg/kg, route oral. Type of data set: ADME, organism-based, Macaca mulatta. The note with it: plasma. Put shortly: (§4)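 Fasted overnight, then dosed orally at 10 mg/kg as a suspension in 0.3% Tween-80 and 0.5% Methocel. Blood kept on ice and centrifuged at 4 °C; plasma stored at about −20 °C. Solid-phase extraction, then HPLC with UV diode-array detection (200–400 nm) quantified by peak height against blank-plasma standards (LOQ 6 ng/mL). AUC from noncompartmental analysis.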

A short description of data set [11]: Oral bioavailability rhesus monkey. The note with it: in vivo. Format: ADME, organism-based, Macaca mulatta. In a few lines:
as §3

Data set [12] is described as follows: AUC in rat at 10 mg/kg, po. Format: ADME, organism-based. Also noted: dose 10 mg/kg, route oral. The note with it: plasma. In a few lines:
as §1

Data set [13] in a line: Oral bioavailability in rat. The note with it: in vivo. Format: ADME, organism-based. Put shortly:
as §1

Data set [14] can be described thus: Half life in rhesus monkey at 2 mg/kg, iv. Type of data set: ADME, organism-based, Macaca mulatta. Also noted: dose 2 mg/kg, route intravenous. The note with it: in vivo. In a few lines: as §3
Data set [15] is described as follows: Volume of distribution at steady state in dog at 2 mg/kg, iv. Format: ADME, organism-based, Canis lupus familiaris. Details: dose 2 mg/kg, route intravenous. The note with it: in vivo, read-out: Vdss. Put shortly:
as §2

A short description of data set [16]: Half life in dog at 2 mg/kg, iv. Also noted: dose 2 mg/kg, route intravenous. Type of data set: ADME, organism-based, Canis lupus familiaris. The note with it: in vivo. Put shortly: as §2
The nature of data set [17]: AUC in dog at 10 mg/kg, po. Format: ADME, organism-based, Canis lupus familiaris. Details: dose 10 mg/kg, route oral. The note with it: plasma. Put shortly:
as §4

Data set [18] can be described thus: Oral bioavailability in dog. Format: ADME, organism-based, Canis lupus familiaris. The note with it: in vivo. In a few lines:
as §2

Data set [19] in a line: Half life in rat at 2 mg/kg, iv. Format: ADME, organism-based. Details: dose 2 mg/kg, route intravenous. The note with it: in vivo. In a few lines:
as §1

Data set [20] in a line: Cmax in rat at 10 mg/kg, po. Format: ADME, organism-based. Also noted: dose 10 mg/kg, route oral. The note with it: in vivo. Put shortly:
as §1

Data set [21] can be described thus: Cmax in dog at 10 mg/kg, po. The note with it: in vivo. Format: ADME, organism-based, Canis lupus familiaris. Also noted: dose 10 mg/kg, route oral.
A short description of data set [22]: Clearance in dog at 2 mg/kg, iv. Also noted: dose 2 mg/kg, route intravenous. The note with it: in vivo. Format: ADME, organism-based, Canis lupus familiaris.
The nature of data set [23]: Clearance in rat at 2 mg/kg, iv. Format: ADME, organism-based. Details: dose 2 mg/kg, route intravenous. The note with it: in vivo.
Data set [24] concerns Liver microsomes. The data set can be described thus: Drug metabolism in rat liver microsomes assessed as formation of metabolite 3-(4-(2-(3-(3-hydroxycyclohexyl)-1-methyl-2-(pyridin-2-yl)-1H-indole-6-carboxamido)-2-methylpropanamido)phenyl)acrylic acid incubated for 30 mins by HPLC/MS method. Format: ADME, Microsome. The note with it: 0.5 h. On the technique in general: Liver microsomes are vesicles of endoplasmic reticulum, rich in cytochrome P450 enzymes.

Data set [25] concerns Liver microsomes. Nature of the data set: Drug metabolism in human liver microsomes assessed as formation of metabolite 3-(4-(2-(3-(3-hydroxycyclohexyl)-1-methyl-2-(pyridin-2-yl)-1H-indole-6-carboxamido)-2-methylpropanamido)phenyl)acrylic acid incubated for 30 mins by HPLC/MS method. Type of data set: ADME, Microsome. The note with it: 0.5 h.

As for `Cn1c(-c2ccccn2)c(C2CCCC2)c2ccc(C(=O)NC3(C(=O)Nc4ccc(/C=C/C(=O)O)cc4)CCCC3)cc21`, the half-life in the data set “in vitro [1]” (microsomes) came out at 0.317 h; in the data set “in vitro [2]” (microsomes) it was 1.6 h. For the same compound, the Papp in [3] stood at 126 nm/s.

With `Cn1c(-c2ccccn2)c(C2CCCC2)c2ccc(C(=O)NC3(C(=O)Nc4ccc(/C=C/C(=O)O)cc4)CCC3)cc21` [BILB-1941], the results for the Vd in [4], in [6] and in data set [15] were 0.48 L/kg, 0.7 L/kg and 0.54 L/kg, respectively. Further, the MRT in data set [5] was 5.4 h; in data set [7] it was 4.1 h; in data set [9] it was 2.9 h. The Cmax in data set [8] came out at 6.4 µM; in data set [20], 7.5 µM. The half-life in the data set “in vitro [1]” (microsomes) was 0.517 h; in the data set “in vitro [2]” (microsomes), 1.42 h; in [14], 1.7 h; in [16] it was 4.3 h; in data set [19], 1.5 h. The AUC in [10] was 20.5 µM·h; in data set [12], 22.7 µM·h; in [17] it was 99 µM·h. Besides, the bioavailability in data set [11] was determined as 70%; in [13], 59%; in data set [18], 64%. Further, the Papp in data set [3] was 112 nm/s.

As for `Cn1c(-c2ccncc2)c(C2CCCC2)c2ccc(C(=O)NC3(C(=O)Nc4ccc(/C=C/C(=O)O)cc4)CCCC3)cc21`, the half-life in “in vitro [2]” (liver microsomes) was determined as 1.78 h. Moreover, the Papp in [3] is 8 nm/s.

Regarding `COc1ccc(-c2c(C3CCCC3)c3ccc(C(=O)NC4(C(=O)Nc5ccc(/C=C/C(=O)O)cc5)CCC4)cc3n2C)cn1`, the results for the half-life in “in vitro [1]” (liver microsomes) and in the data set “in vitro [2]” (liver microsomes) were 1.02 h and 1.58 h, respectively. The Papp in data set [3] came out at 15 nm/s.

`Cn1c(-c2cccc(N)n2)c(C2CCCC2)c2ccc(C(=O)NC3(C(=O)Nc4ccc(/C=C/C(=O)O)cc4)CCC3)cc21` gave an MRT in data set [7] of 3.4 h. The half-life was 1.03 h in the data set “in vitro [1]” (liver microsomes) and greater than 5 h in “in vitro [2]” (liver microsomes). In [12], this compound showed an AUC of 8.4 µM·h. Besides, the Papp in data set [3] turned out to be 18 nm/s. The compound further yielded a Cmax in [20] of 3.7 µM.

`Cn1c(-c2ccoc2)c(C2CCCC2)c2ccc(C(=O)NC3(C(=O)Nc4ccc(/C=C/C(=O)O)cc4)CCC3)cc21` displayed a half-life in the data set “in vitro [2]” (microsomes) of 2.7 h. Also, the Papp in data set [3] was 75 nm/s.

As for `Cn1c(-c2cnccn2)c(C2CCCC2)c2ccc(C(=O)NC3(C(=O)Nc4ccc(/C=C/C(=O)O)cc4)CCC3)cc21`, the Vd in data set [4] amounted to 0.58 L/kg; in [15], 0.75 L/kg. In addition, the MRT worked out at 3.9 h in data set [5] and 2.4 h in [7]. In addition, the half-life in the data set “in vitro [1]” (liver microsomes) is 0.933 h; in “in vitro [2]” (liver microsomes), 1.6 h; in [16], 1.6 h; in [19], 2.2 h. The Cmax came to 10.9 µM in data set [21] and 7.8 µM in [20]. Also, the clearance was 0.258 L/h/kg in [22] and 0.408 L/h/kg in [23]. Further, the AUC in [12] was 17.7 µM·h; in data set [17], 37.4 µM·h. Also, the Papp in data set [3] turned out to be 100 nm/s. The bioavailability was 41% in data set [13] and 54% in data set [18].

Regarding `Cn1c(-c2ccc(F)cn2)c(C2CCCC2)c2ccc(C(=O)NC3(C(=O)Nc4ccc(/C=C/C(=O)O)cc4)CCC3)cc21`, in “in vitro [2]” (liver microsomes), the half-life came to 2.78 h.

As to `Cn1c(-c2ccccn2)c(C2CCCC2)c2ccc(C(=O)NC(C)(C)C(=O)Nc3ccc(/C=C/C(=O)O)cc3)cc21`, in [4], the Vd was 1.3 L/kg. Further, the MRT in data set [7] is 1.7 h. This compound also came in with an AUC in [12] of 7.2 µM·h. This compound also gave a clearance in [23] of 1.09 L/h/kg. Also, in data set [3], the Papp amounted to 65 nm/s. In data set [13], the bioavailability came out at 46%. For the same compound, in data set [19], the half-life is 1.7 h. Also, the Cmax in data set [20] worked out at 6.4 µM.

Regarding `Cn1c(-c2ccc(Cl)cc2)c(C2CCCC2)c2ccc(C(=O)NC3(C(=O)Nc4ccc(/C=C/C(=O)O)cc4)CCC3)cc21`, the half-life in “in vitro [1]” (liver microsomes) and in the data set “in vitro [2]” (liver microsomes) was greater than 5 h throughout.

Take `Cn1c(-c2ccncc2)c(C2CCCC2)c2ccc(C(=O)NC3(C(=O)Nc4ccc(/C=C/C(=O)O)cc4)CCC3)cc21`: the half-life in “in vitro [1]” (liver microsomes) was determined as 1.15 h; in the data set “in vitro [2]” (liver microsomes), 1.87 h. In addition, the Papp in data set [3] was 29 nm/s.

On to `Cn1c(-c2ccc(Cl)cn2)c(C2CCCC2)c2ccc(C(=O)NC(C)(C)C(=O)Nc3ccc(/C=C/C(=O)O)cc3)cc21`, for which, in “in vitro [2]” (microsomes), the half-life was 3.93 h. For the same compound, the Papp in data set [3] was 18 nm/s.

Consider `Cn1c(-c2ccccn2)c(C2CCCCC2)c2ccc(C(=O)NC(C)(C)C(=O)Nc3ccc(/C=C/C(=O)O)cc3)cc21`, for which the Drug metabolism entry with Liver microsomes [24] and in the data set with Liver microsomes [25] was “Active” throughout.

As to `CN1CC[C@@](NC(=O)c2ccc3c(C4CCCC4)c(-c4cccc(N)n4)n(C)c3c2)(C(=O)Nc2ccc(/C=C/C(=O)O)cc2)C1`, in “in vitro [2]” (microsomes), the half-life is greater than 5 h. Further, the Papp in [3] was 29 nm/s. In data set [20], this compound showed a Cmax of 0.09 µM.

With `Cc1ccc(-c2c(C3CCCC3)c3ccc(C(=O)NC4(C(=O)Nc5ccc(/C=C/C(=O)O)cc5)CCC4)cc3n2C)nc1`, the figures for the half-life in “in vitro [1]” (microsomes) and in the data set “in vitro [2]” (microsomes) were 0.4 h and 0.883 h, respectively. For the same compound, the Papp in data set [3] turned out to be 69 nm/s.

In turn, `Cn1c(-c2ccc(Cl)cn2)c(C2CCCC2)c2ccc(C(=O)NC3(C(=O)Nc4ccc(/C=C/C(=O)O)cc4)CCCC3)cc21` came in with a half-life in “in vitro [2]” (liver microsomes) greater than 5 h.

As a reminder, the half-life is the time in which the quantity being followed falls by half. As a reminder, the MRT is a mean duration of stay, worked out from the concentration-time curve. For orientation: Cmax means the peak of the concentration-time curve. A word on the AUC: it is the area under the concentration-time curve, a measure of exposure. As a reminder, the bioavailability is the share of a dose that reaches the circulation, judged against a reference dose that is usually intravenous. By clearance is commonly meant the volume of plasma or blood freed of the substance per unit of time.
